Experimental data reported in ChEMBL document CHEMBL5058577, “EUbOPEN Chemogenomics Library 2 (Multiplex)” (2022).

System: U2OS
Test: Multiplex assay against U2OS
Type: toxicity, cell-based
Conditions: human
Outline: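 Tubulin, mitochondrial-mass and membrane-permeability phenotypes are per cents of healthy-nucleus cells. Cells were gated by CellPathfinder machine learning into Hoechst high-intensity objects or normal cells, normal cells into healthy, pyknosed or fragmented nuclei, and pyknosed cells into mitotic or apoptotic. Before that, live cells stained at seeding with Hoechst33342, BioTracker Green Microtubule Cytoskeleton Dye, MitoTracker Red and Annexin V Alexa Fluor 680 were imaged on a CQ1 microscope at 37°C and 5% CO2 after compound addition.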

[1] = 12 h, 1 µM, compound concentration 1 uM, replicate 1
[2] = 12 h, 1 µM, compound concentration 1 uM, replicate 2
[3] = 12 h, 10 µM, compound concentration 10 uM, replicate 1
[4] = 12 h, 10 µM, compound concentration 10 uM, replicate 2
[5] = 24 h, 1 µM, compound concentration 1 uM, replicate 1
[6] = 24 h, 1 µM, compound concentration 1 uM, replicate 2
[7] = 24 h, 10 µM, compound concentration 10 uM, replicate 1
[8] = 24 h, 10 µM, compound concentration 10 uM, replicate 2
[9] = 48 h, 1 µM, compound concentration 1 uM, replicate 1
[10] = 48 h, 1 µM, compound concentration 1 uM, replicate 2
[11] = 48 h, 10 µM, compound concentration 10 uM, replicate 1
[12] = 48 h, 10 µM, compound concentration 10 uM, replicate 2

SMILES: CCCC(CCC)C(=O)O [VALPROIC ACID]
- Population Apoptotic (%) [1]: 72%
- Population Fragmented Nuclei (%) [1]: 28%
- Population Healthy Nuclei (%) [1]: 63%
- Population Hoechst High Intensity Objects (%) [1]: 6%
- Population Membrane Permeable-Phenotype (%) [1]: 9%
- Population Mitochondria Different-Phenotype (%) [1]: 7%
- Population Mitotic Cells (%) [1]: 27%
- Population Normal (%) [1]: 93%
- Population Pyknosed Nuclei (%) [1]: 8%
- Population Tubulin-Different-Phenotype (%) [1]: 8%
- Population Apoptotic (%) [2]: 66%
- Population Fragmented Nuclei (%) [2]: 14%
- Population Healthy Nuclei (%) [2]: 77%
- Population Hoechst High Intensity Objects (%) [2]: 2%
- Population Membrane Permeable-Phenotype (%) [2]: 8%
- Population Mitochondria Different-Phenotype (%) [2]: 3%
- Population Mitotic Cells (%) [2]: 33%
- Population Normal (%) [2]: 97%
- Population Tubulin-Different-Phenotype (%) [2]: 6%
- Population Apoptotic (%) [3]: 77%
- Population Fragmented Nuclei (%) [3]: 30%
- Population Healthy Nuclei (%) [3]: 66%
- Population Hoechst High Intensity Objects (%) [3]: 4%
- Population Membrane Permeable-Phenotype (%) [3]: 6%
- Population Mitochondria Different-Phenotype (%) [3]: 3%
- Population Mitotic Cells (%) [3]: 22%
- Population Normal (%) [3]: 95%
- Population Pyknosed Nuclei (%) [3]: 3%
- Population Tubulin-Different-Phenotype (%) [3]: 4%
- Population Apoptotic (%) [4]: 85%
- Population Fragmented Nuclei (%) [4]: 21%
- Population Healthy Nuclei (%) [4]: 70%
- Population Hoechst High Intensity Objects (%) [4]: 0%
- Population Membrane Permeable-Phenotype (%) [4]: 4%
- Population Mitochondria Different-Phenotype (%) [4]: 4%
- Population Mitotic Cells (%) [4]: 14%
- Population Normal (%) [4]: 100%
- Population Pyknosed Nuclei (%) [4]: 7%
- Population Apoptotic (%) [5]: 84%
- Population Fragmented Nuclei (%) [5]: 24%
- Population Healthy Nuclei (%) [5]: 66%
- Population Hoechst High Intensity Objects (%) [5]: 6%
- Population Membrane Permeable-Phenotype (%) [5]: 9%
- Population Mitochondria Different-Phenotype (%) [5]: 6%
- Population Mitotic Cells (%) [5]: 16%
- Population Normal (%) [5]: 93%
- Population Pyknosed Nuclei (%) [5]: 8%
- Population Tubulin-Different-Phenotype (%) [5]: 9%
- Population Apoptotic (%) [6]: 100%
- Population Fragmented Nuclei (%) [6]: 17%
- Population Healthy Nuclei (%) [6]: 74%
- Population Hoechst High Intensity Objects (%) [6]: 3%
- Population Mitochondria Different-Phenotype (%) [6]: 2%
- Population Mitotic Cells (%) [6]: 0%
- Population Normal (%) [6]: 96%
- Population Tubulin-Different-Phenotype (%) [6]: 7%
- Population Apoptotic (%) [7]: 83%
- Population Fragmented Nuclei (%) [7]: 25%
- Population Healthy Nuclei (%) [7]: 71%
- Population Hoechst High Intensity Objects (%) [7]: 2%
- Population Membrane Permeable-Phenotype (%) [7]: 4%
- Population Mitochondria Different-Phenotype (%) [7]: 3%
- Population Mitotic Cells (%) [7]: 16%
- Population Normal (%) [7]: 97%
- Population Pyknosed Nuclei (%) [7]: 3%
- Population Tubulin-Different-Phenotype (%) [7]: 3%
- Population Apoptotic (%) [8]: 100%
- Population Fragmented Nuclei (%) [8]: 17%
- Population Healthy Nuclei (%) [8]: 78%
- Population Hoechst High Intensity Objects (%) [8]: 0%
- Population Membrane Permeable-Phenotype (%) [8]: 8%
- Population Mitochondria Different-Phenotype (%) [8]: 4%
- Population Mitotic Cells (%) [8]: 0%
- Population Normal (%) [8]: 100%
- Population Pyknosed Nuclei (%) [8]: 4%
- Population Tubulin-Different-Phenotype (%) [8]: 5%
- Population Apoptotic (%) [9]: 76%
- Population Fragmented Nuclei (%) [9]: 20%
- Population Healthy Nuclei (%) [9]: 69%
- Population Hoechst High Intensity Objects (%) [9]: 3%
- Population Membrane Permeable-Phenotype (%) [9]: 7%
- Population Mitochondria Different-Phenotype (%) [9]: 5%
- Population Mitotic Cells (%) [9]: 23%
- Population Normal (%) [9]: 96%
- Population Pyknosed Nuclei (%) [9]: 9%
- Population Tubulin-Different-Phenotype (%) [9]: 5%
- Population Apoptotic (%) [10]: 91%
- Population Fragmented Nuclei (%) [10]: 16%
- Population Healthy Nuclei (%) [10]: 72%
- Population Membrane Permeable-Phenotype (%) [10]: 8%
- Population Mitotic Cells (%) [10]: 8%
- Population Pyknosed Nuclei (%) [10]: 11%
- Population Tubulin-Different-Phenotype (%) [10]: 6%
- Population Apoptotic (%) [11]: 91%
- Population Fragmented Nuclei (%) [11]: 20%
- Population Healthy Nuclei (%) [11]: 71%
- Population Hoechst High Intensity Objects (%) [11]: 2%
- Population Membrane Permeable-Phenotype (%) [11]: 3%
- Population Mitochondria Different-Phenotype (%) [11]: 2%
- Population Mitotic Cells (%) [11]: 8%
- Population Normal (%) [11]: 97%
- Population Pyknosed Nuclei (%) [11]: 7%
- Population Tubulin-Different-Phenotype (%) [11]: 1%
- Population Apoptotic (%) [12]: 93%
- Population Hoechst High Intensity Objects (%) [12]: 1%
- Population Membrane Permeable-Phenotype (%) [12]: 9%
- Population Mitotic Cells (%) [12]: 6%
- Population Normal (%) [12]: 98%
- Population Tubulin-Different-Phenotype (%) [12]: 4%
